ChEMBL document CHEMBL1255365, “In vitro antifungal susceptibility and molecular characterization of clinical isolates of Fusarium verticillioides (F. moniliforme) and Fusarium thapsinum” (2008)
≈ marks a conversion by molar mass, not a printed value.

What was measured:
Format in all cases: functional
Fusarium verticillioides [1] = experiment: Antifungal activity against Fusarium moniliforme clade 1 by microdilution method
How it was run: (§1)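 Clinical isolates grown on potato dextrose agar for 7 days at 25°C. Susceptibility tested by modified NCCLS (2002) broth microdilution reference method for filamentous fungi. Final inoculum 4 × 10^3 to 5 × 10^4 conidia/ml. Final drug ranges: 64–0.12 μg/ml for fluconazole and flucytosine, 128–0.25 μg/ml for micafungin, 16–0.03 μg/ml for the other azoles, amphotericin B and terbinafine.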

[2] = Antifungal activity against Fusarium thapsinum by microdilution method; conditions: Gibberella thapsina; how it was run: as §1
Fusarium verticillioides [3] = experiment: Antifungal activity against Fusarium moniliforme clade 3 by microdilution method; how it was run: as §1
Fusarium verticillioides [4] = experiment: Antifungal activity against Fusarium moniliforme clade 2 by microdilution method; how it was run: as §1

| SMILES | MIC (Fusarium verticillioides [1]) [mg/L] | MIC [2] [mg/L] | MIC (Fusarium verticillioides [3]) [mg/L] | MIC (Fusarium verticillioides [4]) [mg/L] |
| --- | --- | --- | --- | --- |
| C[C@@H](n1cnc2cc(Cl)ccc2c1=O)[C@](O)(Cn1cncn1)c1ccc(F)cc1F [ALBACONAZOLE] | 3.03 (≈ 7.02 µM) | 18.4 (≈ 42.6 µM) | 5.66 (≈ 13.1 µM) | 3.56 (≈ 8.24 µM) |
| C[C@@H]1[C@H](O)[C@@H](C)/C=C/C=C/C=C/C=C/C=C/C=C/C=C/[C@H](O[C@@H]2O[C@H](C)[C@@H](O)[C@H](N)[C@@H]2O)C[C@@H]2O[C@](O)(C[C@@H](O)C[C@@H](O)[C@H](O)CC[C@@H](O)C[C@@H](O)CC(=O)O[C@H]1C)C[C@H](O)[C@H]2C(=O)O [AMPHOTERICIN B] | 2.41 (≈ 2.61 µM) | 2.64 (≈ 2.86 µM) | 2 (≈ 2.16 µM) | 2.24 (≈ 2.42 µM) |
| CCC(C)n1ncn(-c2ccc(N3CCN(c4ccc(OCC5COC(Cn6cncn6)(c6ccc(Cl)cc6Cl)O5)cc4)CC3)cc2)c1=O (configuration not stated) [ITRACONAZOLE] | 12.7 (≈ 18 µM) | > 16 | > 16 | > 16 |
| CC(=O)N1CCN(c2ccc(OCC3COC(Cn4ccnc4)(c4ccc(Cl)cc4Cl)O3)cc2)CC1 (configuration not stated) [KETOCONAZOLE] | 2 (≈ 3.76 µM) | > 16 | 8 (≈ 15.1 µM) | 8 (≈ 15.1 µM) |
| CC[C@@H]([C@H](C)O)n1ncn(-c2ccc(N3CCN(c4ccc(OC[C@@H]5CO[C@@](Cn6cncn6)(c6ccc(F)cc6F)C5)cc4)CC3)cc2)c1=O [POSACONAZOLE] | 0.79 (≈ 1.13 µM) | > 16 | 1 (≈ 1.43 µM) | 0.89 (≈ 1.27 µM) |
| C[C@@H](c1nc(-c2ccc(C#N)cc2)cs1)[C@](O)(Cn1cncn1)c1ccc(F)cc1F [RAVUCONAZOLE] | 1.45 (≈ 3.31 µM) | 18.4 (≈ 42 µM) | 4 (≈ 9.14 µM) | 2.24 (≈ 5.12 µM) |
| CN(C/C=C/C#CC(C)(C)C)Cc1cccc2ccccc12 [TERBINAFINE] | 0.21 (≈ 0.721 µM) | 0.44 (≈ 1.51 µM) | 0.25 (≈ 0.858 µM) | 0.31 (≈ 1.06 µM) |
| C[C@@H](c1ncncc1F)[C@](O)(Cn1cncn1)c1ccc(F)cc1F [VORICONAZOLE] | 2 (≈ 5.73 µM) | 2.64 (≈ 7.56 µM) | 2 (≈ 5.73 µM) | 2.83 (≈ 8.1 µM) |
